Source: ChEMBL document CHEMBL4613254, “Using the Cancer Dependency Map to Identify the Mechanism of Action of a Cytotoxic Alkenyl Derivative from the Fruit of Choerospondias axillaris” (J Nat Prod, 2020)
Activity calls are given as the source filed them. No cut-off for these calls is given here.

Legend:
[1] = system: Hep293TT; test: Growth inhibition of human Hep293TT cells assessed as reduction in cell viability after 48 hrs by SRB assay; format: functional
Method in brief: (§1)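 Cells were kept in RPMI-1640 with 5% FBS and 50 μg/mL gentamicin at 37 °C and 5% CO2, and plated at 4,000–6,000 cells/well to adhere overnight. Compounds in DMSO (0.5% v/v final) went to triplicate wells for 48 h. Cells were fixed with 10% TCA, and time-0 plates were fixed at dosing. SRB absorbance was read at 560 nm, with GI50 fitted by non-linear regression for each experiment.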

[2] = system: A673; test: Growth inhibition of human A673 cells assessed as reduction in cell viability after 48 hrs by SRB assay; format: functional; settings: A673, 48 h; method in brief: as §1
[3] = Growth inhibition of human D283 cells assessed as reduction in cell viability after 48 hrs by SRB assay; format: functional; settings: D283, 48 h
Method in brief: (§2)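 Cells were grown in IMEM with 5% FBS and 25 μg/mL gentamicin at 37 °C and 5% CO2, then seeded at 4,000–6,000 cells/well overnight. DMSO solutions (0.5% v/v final) were added to triplicate wells for 48 h, and time-0 plates were fixed at addition. Fixation was with TCA; for D283, 20% TCA was added straight into the medium. SRB absorbance at 560 nm gave GI50 by non-linear regression.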

[4] = Growth inhibition of human SJCRH30 cells assessed as reduction in cell viability after 48 hrs by SRB assay; format: functional; method in brief: as §1
[5] = system: D341 cell line; test: Growth inhibition of human D341 cells assessed as reduction in cell viability after 48 hrs by SRB assay; format: functional; settings: D341, 48 h; method in brief: as §2
[6] = system: Daoy; test: Growth inhibition of human DaOY cells assessed as reduction in cell viability up to 10 uM after 48 hrs by SRB assay; format: functional, cell-based; method in brief: as §2
[7] = system: SK-ES1; test: Growth inhibition of human SK-ES-1 cells assessed as reduction in cell viability after 48 hrs by SRB assay; format: functional; settings: SK-ES1, 48 h; method in brief: as §1
[8] = system: HCC1806; test: Growth inhibition of human HCC1806 cells assessed as reduction in cell viability up to 10 uM after 48 hrs by SRB assay; format: functional, cell-based; method in brief: as §1
[9] = biological target: T1, Monocarboxylate transporter 1 (Homo sapiens) (UniProt P53985); test: Inhibition of MCT1 in human A673 cells assessed as reduction in BrPA-induced cytotoxicity at 10 nM by SRB assay; format: cell-based
T1 sequence (whole entry): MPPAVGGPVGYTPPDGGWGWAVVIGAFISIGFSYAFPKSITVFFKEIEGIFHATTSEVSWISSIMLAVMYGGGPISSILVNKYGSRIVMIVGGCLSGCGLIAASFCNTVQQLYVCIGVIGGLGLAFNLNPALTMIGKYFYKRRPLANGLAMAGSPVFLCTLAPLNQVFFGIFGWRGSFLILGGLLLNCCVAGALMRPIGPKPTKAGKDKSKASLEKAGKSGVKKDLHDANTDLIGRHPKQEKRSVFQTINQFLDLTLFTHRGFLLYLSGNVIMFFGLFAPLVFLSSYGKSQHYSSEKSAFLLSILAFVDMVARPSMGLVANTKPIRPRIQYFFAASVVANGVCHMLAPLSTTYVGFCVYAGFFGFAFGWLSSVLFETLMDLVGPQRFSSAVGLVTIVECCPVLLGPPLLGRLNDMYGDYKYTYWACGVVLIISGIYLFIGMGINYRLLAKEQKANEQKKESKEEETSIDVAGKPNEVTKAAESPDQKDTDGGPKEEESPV
Method in brief: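 A-673 cells were grown in RPMI-1640 with 5% FBS. Test compound or AZD3965 was added 1 h before BrPA, with DMSO as the vehicle control. Viability was read by SRB staining after TCA fixation, with absorbance at 560 nm.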

[10] = system: A673; test: Growth inhibition of human A673 cells assessed as reduction in cell viability up to 10 uM after 48 hrs by SRB assay; format: functional, cell-based; method in brief: as §1
[11] = system: HCT-15; test: Cytotoxicity against human HCT15 cells assessed as reduction in cell viability; format: functional, cell-based
[12] = system: HeLa; test: Cytotoxicity against human HeLa cells assessed as reduction in cell viability; format: functional, cell-based
[13] = system: A2780; test: Cytotoxicity against human A2780 cells assessed as reduction in cell viability; format: functional, cell-based

Row | Compound | GI50 [1] | GI50 [2] | GI50 [3] | GI50 [4] | further results
1 | CCCC/C=C\CCCCCCCCC[C@H](O)Cc1cc(O)ccc1O | 1020 nM | 160 nM | 80 nM | 170 nM | 
2 | CCCC/C=C\CCCCCCCCCCC[C@H](O)C[C@]1(O)CC(=O)C=C[C@H]1O | 390 nM | 580 nM | 400 nM | 180 nM | 
3 | CCCC/C=C\CCCCCCCCCCC[C@H](O)Cc1cc(O)ccc1O | 700 nM | 320 nM | 240 nM | 120 nM | 
4 | CCCC/C=C\CCCCCCCCCCCc1cc2cc(O)ccc2o1 | > 10000 nM | 190 nM | 70 nM | > 10000 nM | GI50 [5]: 20 nM; growth inhibition (GI) [6]: inactive; GI50 [7]: 120 nM; growth inhibition (GI) [8]: inactive; inhibition [9]: Active
5 | Cc1[nH]nc(C(F)(F)F)c1Cc1sc2c(c1C(=O)N1C[C@](C)(O)CO1)c(=O)n(C)c(=O)n2C(C)C |  |  |  |  | growth inhibition (GI) [10]: inactive; inhibition [9]: Active
6 | CCCC/C=C\CCCCCCCCCCC[C@@H]1C[C@]2(O)CC(=O)C[C@H](O1)[C@@H]2O |  |  |  |  | IC50 [11]: 3000 to 30000 nM; IC50 [12]: 3000 to 30000 nM; IC50 [13]: 3000 to 30000 nM
7 | CCCC/C=C\CCCCCCCCC[C@H](O)C[C@]1(O)CC(=O)C=C[C@H]1O | 500 nM | 650 nM | 410 nM | 240 nM | 
